Consider 31 molecules from ChEMBL document CHEMBL4732224, “Structure activity refinement of phenylsulfonyl piperazines as antimalarials that block erythrocytic invasion” (Eur J Med Chem, 2021).

One assay relates to Plasmodium falciparum. Briefly: Antimalarial activity against Plasmodium falciparum 3D7 incubated for 72 hrs by LDH assay. The format is functional, organism-based. Conditions: 3D7, 72 h. An outline of the steps:
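Asexual blood-stage P. falciparum 3D7 parasites were cultured with compound for 72 h, and viability was read by lactate dehydrogenase (LDH) activity.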

For another assay, the system named is HepG2. Description: Cytotoxicity against human HePG2 cells assessed as growth inhibition after 48 hrs by Cell Titer-Glo assay. Format: cell-based. The settings on record: HepG2, 48 h. In general terms: In ATP-based viability assays light output follows the ATP content of the culture.

A value given as a limit tells only on which side of the number the result lay.

`CC(C(=O)N1CCCC1)N1CCN(S(=O)(=O)c2ccc(-c3ccccc3)cc2)CC1` (stereo not drawn): in the assay with Plasmodium falciparum, the EC50 (in general, the midpoint of the concentration-response curve) was over 10 µM. With `CC(C(=O)N1CCc2ccccc21)N1CCN(S(=O)(=O)c2ccc(C(C)(C)C)cc2)CC1` (stereo not drawn), the EC50 with Plasmodium falciparum is 0.93 µM; in the assay on HepG2, over 40 µM.

In the case of `CC(C)(C)c1ccc(S(=O)(=O)N2CCN(C(Cc3ccccc3)C(=O)N3CCCC3)CC2)cc1` (stereo not drawn), the 50% effective concentration (EC50) with Plasmodium falciparum was over 10 µM.

As for `CCC1(CC)c2ccccc2CCN1C(=O)C(C)N1CCN(S(=O)(=O)c2ccc(C(C)(C)C)cc2)CC1` (stereo not drawn), the results for the EC50 with Plasmodium falciparum and with HepG2 were 1.2 µM and over 40 µM, respectively.

With `C[C@H](C(=O)N1CCCC1)N1CCN(S(=O)(=O)c2ccc(C(C)(C)C)cc2)CC1`, the EC50 is over 11 µM in the assay on Plasmodium falciparum and over 40 µM in the assay on HepG2. On the same counts, the results for `CC(C(=O)N1CCC(C)(C)CC1)N1CCN(S(=O)(=O)c2ccc(C(C)(C)C)cc2)CC1` (stereo not drawn) are 4.3 µM and over 40 µM. On the same counts, the results for `CC(C(=O)N1CCc2ncccc2C1)N1CCN(S(=O)(=O)c2ccc(C(C)(C)C)cc2)CC1` (stereo not drawn) are 2.6 µM and over 40 µM. Turning to `CC(C(=O)N1CCCC1)N1CCN(S(=O)(=O)c2ccccc2)CC1` (stereo not drawn), in the assay on Plasmodium falciparum, the EC50 is over 10 µM. With `CC(C(=O)N1CCN(C)CC1)N1CCN(S(=O)(=O)c2ccc(C(C)(C)C)cc2)CC1` (stereo not drawn), the EC50 was 6.1 µM in the assay with Plasmodium falciparum and over 40 µM in the assay with HepG2. The matching figures for `CC(C(=O)N1CCC(F)(F)CC1)N1CCN(S(=O)(=O)c2ccc(C(C)(C)C)cc2)CC1` (stereo not drawn): 0.38 µM and over 40 µM.

In the assay on Plasmodium falciparum, `CC(C(=O)N1CCCC1)N1CCN(S(=O)(=O)c2ccc(C(C)(C)C)cc2)CC1=O` (stereo not drawn) had an EC50 of over 10 µM. Same read-out and setting: under `CC(C)(C)c1ccc(S(=O)(=O)N2CCN(CC(=O)N3CCCC3)CC2)cc1` stands over 10 µM; under `CC(C(=O)N1CCNCC1)N1CCN(S(=O)(=O)c2ccc(C(C)(C)C)cc2)CC1` (stereo not drawn), over 10 µM; under `CC(C(=O)N1CCCC1)N1CCN(S(=O)(=O)c2ccc(C(F)(F)F)cc2)CC1` (stereo not drawn), over 10 µM. Turning to `CC(C(=O)N1CCCC1)N1CCN(S(=O)(=O)c2ccc(Br)cc2)CC1` (stereo not drawn), the EC50 with Plasmodium falciparum is over 10 µM. The same measure, in the same setting: the result for `CC(=O)c1ccc(S(=O)(=O)N2CCN(C(C)C(=O)N3CCCC3)CC2)cc1` (stereo not drawn) reads over 10 µM; that for `Cc1ccc(S(=O)(=O)N2CCN(C(C)C(=O)N3CCCC3)CC2)cc1` (stereo not drawn), over 10 µM. On the same count and under the same terms, under `CC(C(=O)N1CCCC1)N1CCN(S(=O)(=O)c2ccc(C(C)(C)C)cc2)[C@H](C)C1` (stereo partly drawn) stands over 10 µM. Still for that read-out and setting: the result for `CCNC(=O)C(C)N1CCN(S(=O)(=O)c2ccc(C(C)(C)C)cc2)CC1` (stereo not drawn) reads over 10 µM; that for `CC(C(=O)N1CCCC1)N1CCN(S(=O)(=O)c2ccc(C3CC3)cc2)CC1` (stereo not drawn), over 10 µM.

For `CC(C(=O)N1CCCC1)N1CCN(S(=O)(=O)c2ccc(S(F)(F)(F)(F)F)cc2)CC1` (stereo not drawn), in the assay on Plasmodium falciparum, the EC50 is over 10 µM. On to `CC(C)C(C(=O)N1CCCC1)N1CCN(S(=O)(=O)c2ccc(C(C)(C)C)cc2)CC1` (stereo not drawn), for which, in the assay on Plasmodium falciparum, the EC50 is over 10 µM.

In turn, `CC(C(=O)N1CCCC1)N1CCN(S(=O)(=O)c2ccc(CC(F)(F)F)cc2)CC1` (stereo not drawn) returned an EC50 in the assay with Plasmodium falciparum of over 10 µM. In the assay with Plasmodium falciparum, `COc1ccc(S(=O)(=O)N2CCN(C(C)C(=O)N3CCCC3)CC2)cc1` (stereo not drawn) returned a 50% effective concentration (EC50) of over 10 µM. The same measure, in the same setting: under `CC(C(=O)N(C)c1ccccc1)N1CCN(S(=O)(=O)c2ccc(C(C)(C)C)cc2)CC1` (stereo not drawn) stands over 10 µM.

As for `CC(C(=O)N1CCCC1)N1CCN(S(=O)(=O)c2ccc(C3(C(F)(F)F)CC3)cc2)CC1` (stereo not drawn), the EC50 in the assay on Plasmodium falciparum was over 10 µM.

With `CN(C(=O)N1CCCC1)C1CCN(S(=O)(=O)c2ccc(C(C)(C)C)cc2)CC1`, the EC50 in the assay on Plasmodium falciparum was over 10 µM. In the assay on Plasmodium falciparum, `CC(C(=O)N1CCCC1)N1CCN(S(=O)(=O)c2ccc(OC(F)(F)F)cc2)CC1` (stereo not drawn) came in with an EC50 of over 10 µM. On the same count and under the same terms, under `CCCC(C(=O)N1CCCC1)N1CCN(S(=O)(=O)c2ccc(C(C)(C)C)cc2)CC1` (stereo not drawn) stands over 10 µM; under `CC(C(=O)N1CCCC1)N1CCN(S(=O)(=O)c2ccc(C3CCCC3)cc2)CC1` (stereo not drawn), over 10 µM; under `CC(C(=O)N1CCCC1)N1CC2(C1)CN(S(=O)(=O)c1ccc(C(C)(C)C)cc1)C2` (stereo not drawn), over 10 µM.
